In BindingDB's records for doi:10.1021/acs.jmedchem.5b01762 (University of Illinois At Chicago, 2016):

Experiments:
[1] = molecular target: T1, DNA repair protein RAD51 homolog 1 (Homo sapiens, UniProt Q06609); experiment: Inhibition of Escherichia coli BL21(DE3) expressing human N-terminal 6-histidine/Avi-tagged RAD51 binding to 5'-Alexa488-oligo-dT45 ssDNA preincubated for 40 mins followed by substrate addition measured after 40 mins by fluorescence polarization based microplate method
T1 sequence (Q06609 whole entry): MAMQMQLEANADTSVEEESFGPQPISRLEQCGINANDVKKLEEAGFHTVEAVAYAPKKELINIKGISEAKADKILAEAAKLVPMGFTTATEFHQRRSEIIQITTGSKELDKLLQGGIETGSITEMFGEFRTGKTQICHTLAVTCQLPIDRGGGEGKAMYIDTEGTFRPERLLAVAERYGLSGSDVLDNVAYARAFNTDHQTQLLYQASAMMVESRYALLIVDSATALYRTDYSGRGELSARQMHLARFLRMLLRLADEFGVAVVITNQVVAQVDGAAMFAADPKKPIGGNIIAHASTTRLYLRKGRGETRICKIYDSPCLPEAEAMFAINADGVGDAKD
How it was run: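 Human RAD51 preincubated with compound in DMSO at 37 °C for 40 min, then 5'-Alexa488-oligo-dT45 added and incubated another 40 min at 37 °C. Buffer: 20 mM HEPES pH 7.5, 2 mM ATP, 10 mM MgCl2, 0.1 mM TCEP. IC50 from least-squares dose–response fits with standard error.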

[2] = molecular target: T1, DNA repair protein RAD51 homolog 1; experiment: Inhibition of human N-terminal 6-histidine/Avi-tagged recombinant RAD51 expressed in Escherichia coli BL21(DE3) assessed as D-loop formation using 5'-32P-labeled 90-mer ssDNA as substrate preincubated for 10 mins followed by substrate addition with subsequent incubation with substrate for 5 mins measured after 20 mins in presence of supercoiled pRS306 dsDNA by agarose gel electrophoresis

IC50 [1]: > 100 µM
IC50 [2]: > 100 µM
Structure (SMILES): COc1ccc2c(c1)NC(c1ccc(N(C)C)cc1)c1cccn1-2 (configuration not stated)
